Reference: publication PMC3179183 (Bioorganic & medicinal chemistry letters, 2010)
pEC50: −log10 of the molar value. Where two headings read alike, the source gives them in different places. Blank lines part the entries; values can stand above or below the compound they belong to.

Tests used:
M5 [1] = target: T1, M5 (Homo sapiens, UniProt P08912); type: cell-based; conditions: single point 10 µM, M5-CHO cells
T1 sequence (P08912 1-532): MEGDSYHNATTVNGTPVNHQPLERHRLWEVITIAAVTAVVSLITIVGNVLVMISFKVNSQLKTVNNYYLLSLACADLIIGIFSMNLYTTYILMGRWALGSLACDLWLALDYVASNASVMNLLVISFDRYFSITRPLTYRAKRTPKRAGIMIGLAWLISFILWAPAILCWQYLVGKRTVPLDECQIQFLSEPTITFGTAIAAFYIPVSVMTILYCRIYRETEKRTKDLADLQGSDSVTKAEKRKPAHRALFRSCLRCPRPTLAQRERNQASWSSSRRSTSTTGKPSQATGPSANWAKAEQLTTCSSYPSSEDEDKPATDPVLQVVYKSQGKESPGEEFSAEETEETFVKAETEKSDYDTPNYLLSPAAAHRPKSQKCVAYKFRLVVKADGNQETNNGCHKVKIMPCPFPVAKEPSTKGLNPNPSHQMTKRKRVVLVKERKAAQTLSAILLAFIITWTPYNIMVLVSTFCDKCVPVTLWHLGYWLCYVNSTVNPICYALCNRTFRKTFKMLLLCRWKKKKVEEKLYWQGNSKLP

M5 [2] = target: T1, M5; assay: M5 PAM activity, mobilization of intracellular calcium in M5 CHO cells; type: cell-based
M3 [3] = target: T2, M3 (Homo sapiens, UniProt P20309); assay: 30 µM fold-shift selectivity assay, M3; type: cell-based
T2 sequence (P20309 whole entry): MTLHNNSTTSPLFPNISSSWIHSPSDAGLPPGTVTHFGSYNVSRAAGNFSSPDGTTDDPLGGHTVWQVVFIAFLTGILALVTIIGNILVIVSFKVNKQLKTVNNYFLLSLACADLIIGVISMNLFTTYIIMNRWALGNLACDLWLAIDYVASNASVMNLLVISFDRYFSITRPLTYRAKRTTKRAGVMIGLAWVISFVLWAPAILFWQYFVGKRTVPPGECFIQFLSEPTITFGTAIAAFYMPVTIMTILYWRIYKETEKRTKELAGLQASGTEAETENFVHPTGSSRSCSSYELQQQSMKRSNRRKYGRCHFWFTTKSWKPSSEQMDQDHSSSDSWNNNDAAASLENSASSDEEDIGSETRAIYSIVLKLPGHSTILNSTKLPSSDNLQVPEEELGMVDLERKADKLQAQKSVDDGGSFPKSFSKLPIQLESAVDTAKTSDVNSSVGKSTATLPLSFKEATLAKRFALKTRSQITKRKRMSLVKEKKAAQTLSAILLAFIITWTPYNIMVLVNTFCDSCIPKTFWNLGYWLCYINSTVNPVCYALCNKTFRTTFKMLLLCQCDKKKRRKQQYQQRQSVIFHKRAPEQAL
Outline: (§1)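 Intracellular calcium mobilization in CHO cells expressing the receptor. Test compound at a fixed 30 µM, read as the fold-shift of the acetylcholine concentration-response. Data are means from at least three independent determinations.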

M5 [4] = target: T1, M5; assay: Human M5 ACh fold-shift assay at 30 µM; type: cell-based
M2 [5] = target: T3, M2 (Homo sapiens, UniProt P08172); assay: 30 µM fold-shift selectivity assay, M2; type: cell-based
T3 sequence (P08172 1-466): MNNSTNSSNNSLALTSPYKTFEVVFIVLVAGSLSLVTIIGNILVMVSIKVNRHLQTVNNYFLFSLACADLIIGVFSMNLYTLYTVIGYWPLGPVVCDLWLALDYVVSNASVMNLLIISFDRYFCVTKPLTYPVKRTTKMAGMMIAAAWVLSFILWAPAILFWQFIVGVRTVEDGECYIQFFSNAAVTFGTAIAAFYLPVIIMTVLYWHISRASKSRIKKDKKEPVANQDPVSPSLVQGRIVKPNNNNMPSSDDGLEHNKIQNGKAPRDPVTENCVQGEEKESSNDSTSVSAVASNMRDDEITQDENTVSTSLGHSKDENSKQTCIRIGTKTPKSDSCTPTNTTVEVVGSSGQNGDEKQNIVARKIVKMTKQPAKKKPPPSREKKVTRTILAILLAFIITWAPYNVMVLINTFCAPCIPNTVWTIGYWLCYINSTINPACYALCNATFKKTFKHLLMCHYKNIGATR
Outline: (§2)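 Intracellular calcium mobilization in CHO cells expressing the receptor co-transfected with Gqi5 to couple it to calcium signalling. Test compound at a fixed 30 µM, read as the fold-shift of the acetylcholine concentration-response. Data are means from at least three independent determinations.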

M4 [6] = target: T4, M4 (Homo sapiens, UniProt P08173); assay: 30 µM fold-shift selectivity assay, M4; type: cell-based
T4 sequence (P08173 1-479): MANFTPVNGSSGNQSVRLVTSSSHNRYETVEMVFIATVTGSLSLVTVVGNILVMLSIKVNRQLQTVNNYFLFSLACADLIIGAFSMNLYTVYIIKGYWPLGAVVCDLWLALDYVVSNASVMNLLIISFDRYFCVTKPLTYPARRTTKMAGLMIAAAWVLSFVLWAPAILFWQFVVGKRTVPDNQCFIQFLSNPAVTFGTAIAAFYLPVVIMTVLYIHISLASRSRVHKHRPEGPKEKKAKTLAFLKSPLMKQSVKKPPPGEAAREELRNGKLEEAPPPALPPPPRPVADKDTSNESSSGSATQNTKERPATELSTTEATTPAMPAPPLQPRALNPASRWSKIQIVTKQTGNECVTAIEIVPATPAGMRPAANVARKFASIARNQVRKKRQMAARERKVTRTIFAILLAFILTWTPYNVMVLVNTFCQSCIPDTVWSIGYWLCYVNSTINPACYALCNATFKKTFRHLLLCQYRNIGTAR
Outline: as §2

M1 [7] = target: T5, M1 (Homo sapiens, UniProt P11229); assay: 30 µM fold-shift selectivity assay, M1; type: cell-based
T5 sequence (P11229 1-460): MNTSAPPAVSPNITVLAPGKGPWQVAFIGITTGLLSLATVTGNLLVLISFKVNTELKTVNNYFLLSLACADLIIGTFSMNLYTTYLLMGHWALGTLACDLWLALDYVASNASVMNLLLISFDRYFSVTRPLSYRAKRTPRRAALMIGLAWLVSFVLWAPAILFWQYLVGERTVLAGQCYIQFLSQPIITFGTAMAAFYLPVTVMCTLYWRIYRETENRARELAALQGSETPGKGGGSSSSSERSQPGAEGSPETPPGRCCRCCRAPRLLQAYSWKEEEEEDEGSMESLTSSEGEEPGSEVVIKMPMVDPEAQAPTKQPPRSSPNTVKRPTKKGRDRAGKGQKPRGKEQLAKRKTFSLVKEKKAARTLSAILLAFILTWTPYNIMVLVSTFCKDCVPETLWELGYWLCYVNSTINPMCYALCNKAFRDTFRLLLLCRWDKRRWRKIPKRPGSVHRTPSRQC
Outline: as §1

NET = NET (Homo sapiens, UniProt P23975); assay: Ancillary pharmacology panel, NET; type: binding; conditions: same assay panel; significant = >50% inhibition at 10 µM
Sequence of NET (P23975 whole entry): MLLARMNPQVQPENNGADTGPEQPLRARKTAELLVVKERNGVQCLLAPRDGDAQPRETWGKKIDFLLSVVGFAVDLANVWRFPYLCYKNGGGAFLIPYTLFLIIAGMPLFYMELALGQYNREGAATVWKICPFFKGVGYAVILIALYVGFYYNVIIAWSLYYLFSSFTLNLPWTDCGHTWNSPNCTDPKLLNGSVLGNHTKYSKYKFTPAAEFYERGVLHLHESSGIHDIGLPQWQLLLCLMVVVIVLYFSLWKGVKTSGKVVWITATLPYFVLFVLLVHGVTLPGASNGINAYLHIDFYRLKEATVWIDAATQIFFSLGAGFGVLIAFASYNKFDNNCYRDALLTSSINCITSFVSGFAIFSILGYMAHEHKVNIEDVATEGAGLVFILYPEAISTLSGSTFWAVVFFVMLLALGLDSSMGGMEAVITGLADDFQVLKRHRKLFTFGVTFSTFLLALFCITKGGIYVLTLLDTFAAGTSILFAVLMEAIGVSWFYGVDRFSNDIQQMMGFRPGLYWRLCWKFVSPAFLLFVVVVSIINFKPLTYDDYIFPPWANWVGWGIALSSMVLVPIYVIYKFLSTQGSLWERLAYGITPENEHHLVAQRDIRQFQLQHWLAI

[8] = Ancillary pharmacology panel; type: binding
H1 = H1 (Homo sapiens, UniProt P35367); assay: Ancillary pharmacology panel, H1; type: binding; conditions: same assay panel; significant = >50% inhibition at 10 µM
Sequence of H1 (P35367 whole entry): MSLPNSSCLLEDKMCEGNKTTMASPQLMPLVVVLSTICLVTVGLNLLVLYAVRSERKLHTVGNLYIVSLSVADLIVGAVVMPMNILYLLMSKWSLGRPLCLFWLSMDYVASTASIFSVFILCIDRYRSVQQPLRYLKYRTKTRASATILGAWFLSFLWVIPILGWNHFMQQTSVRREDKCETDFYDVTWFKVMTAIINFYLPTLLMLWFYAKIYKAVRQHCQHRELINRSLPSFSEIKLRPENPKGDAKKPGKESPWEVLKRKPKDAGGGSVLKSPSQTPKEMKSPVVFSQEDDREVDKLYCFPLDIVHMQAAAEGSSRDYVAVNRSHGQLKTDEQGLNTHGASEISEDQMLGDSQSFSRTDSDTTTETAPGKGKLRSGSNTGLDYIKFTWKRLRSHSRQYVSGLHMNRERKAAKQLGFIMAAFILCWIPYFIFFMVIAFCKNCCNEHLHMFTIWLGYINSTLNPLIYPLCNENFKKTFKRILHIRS

M2 [9] = target: T3, M2; conditions: read-out: M2 EC50, cited from earlier work
M3 [10] = target: T2, M3; conditions: read-out: M3 EC50, cited from earlier work
M5 [11] = target: T1, M5; conditions: read-out: M5 EC50; vs. M2–M5; cited from earlier work
M1 [12] = target: T5, M1; conditions: read-out: M1 EC50, cited from earlier work
M4 [13] = target: T4, M4; conditions: read-out: M4 EC50, cited from earlier work
[14] = cited from earlier work
[15] = in words; cited from earlier work

ability to potentiate an EC20 of ACh (M5 [1]): did decrease the ACh EC20
Compound: CC1CCCN(COc2ccc3c(c2)C(=O)C(=O)N3Cc2ccc(-c3ccccc3)cc2)C1 (centres unmarked) [10ee]

ability to potentiate an EC20 of ACh (M5 [1]): did decrease the ACh EC20
Compound: CN(C)CCOc1ccc2c(c1)C(=O)C(=O)N2Cc1ccc(-c2ccccc2)cc1 [10gg]

ability to potentiate an EC20 of ACh (M5 [1]): did decrease the ACh EC20
Compound: O=C1C(=O)N(Cc2ccc(-c3ccccc3)cc2)c2ccc(OCCN3CCCC3)cc21 [10kk]

M5 PAM activity (in words) (M5 [2]): devoid of M5 PAM activity
Compound: O=C1C(=O)N(Cc2ccc(-c3cccnc3)cn2)c2ccc(OC(F)(F)F)cc21 [21b]

M5 PAM activity (in words) (M5 [2]): devoid of M5 PAM activity
Compound: O=C1C(=O)N(Cc2ccc(-c3ccncc3)cn2)c2ccc(OC(F)(F)F)cc21 [21c]

allosteric agonism (M5 [4]): ~ 20%
Compound: O=C1C(=O)N(Cc2ccc(-c3ccccc3)nc2)c2ccc(OC(F)(F)F)cc21 [22a]
effect on M3, fold-shift selectivity (M3 [3]): neither 22a nor 27b showed any significant effect | effect on M2, fold-shift selectivity (M2 [5]): neither 22a nor 27b showed any significant effect | effect on M4, fold-shift selectivity (M4 [6]): neither 22a nor 27b showed any significant effect | effect on M1, fold-shift selectivity (M1 [7]): neither 22a nor 27b showed any significant effect

activity at NET (NET): significant activity | activity at H1 (H1): significant activity
Compound: O=C1C(=O)N(Cc2ccc(Oc3cccc(F)n3)cc2)c2ccc(OC(F)(F)F)cc21 [27b]
effect on M3, fold-shift selectivity (M3 [3]): neither 22a nor 27b showed any significant effect | number of targets with modest activities ([8]; of the 68 targets): 11 targets | effect on M2, fold-shift selectivity (M2 [5]): neither 22a nor 27b showed any significant effect | effect on M4, fold-shift selectivity (M4 [6]): neither 22a nor 27b showed any significant effect | effect on M1, fold-shift selectivity (M1 [7]): neither 22a nor 27b showed any significant effect

Compound: Cn1cc(-c2ccc(CN3C(=O)C(=O)c4ccccc43)c(F)c2)cn1 [compound 2]
pEC50 (M2 [9]; vs. M2–M5): < 4.52 | pEC50 (M3 [10]; vs. M2–M5): < 4.52 | pEC50 (M5 [11]): < 4.52 | pEC50 (M1 [12]; PAM): 6.08 | pEC50 (M4 [13]; vs. M2–M5): < 4.52

Compound: O=C1C(=O)N(Cc2ccc(-c3ccccc3)cc2)c2ccc(OC(F)(F)F)cc21 [compound 4]
pEC50 (M2 [9]; vs. M1–M4): < 4.52 | pEC50 (M3 [10]; vs. M1–M4): < 4.52 | pEC50 (M1 [12]; vs. M1–M4): < 4.52 | logP [14]: > 4.5 | pEC50 (M4 [13]; vs. M1–M4): < 4.52 | solubility [15]: limited solubility

Compound: O=C1C(=O)N(Cc2ccc(Oc3ccccc3)cc2)c2ccc(OC(F)(F)F)cc21 [compound 5]
number of targets with significant activity (>50% inhibition at 10 µM) ([8]; of 68 targets, 10 µM): 32 targets | pEC50 (M2 [9]; vs. M1–M4): < 4.52 | pEC50 (M3 [10]; vs. M1–M4): < 4.52 | pEC50 (M1 [12]; vs. M1–M4): < 4.52 | logP [14]: > 4.5 | pEC50 (M4 [13]; vs. M1–M4): < 4.52 | solubility [15]: limited solubility

M5 PAM activity (in words) (M5 [2]): loss in both potency and efficacy
Compound: O=C1C(=O)N(Cc2ccc(-c3ccccc3)cc2F)c2ccc(OC(F)(F)F)cc21 [compound 11]

M5 PAM activity (in words) (M5 [2]): loss in both potency and efficacy
Compound: O=C1C(=O)N(Cc2c(F)cc(-c3ccccc3)cc2F)c2ccc(OC(F)(F)F)cc21 [compound 12]

Compound: O=C1C(=O)N(Cc2ccc3c(c2)OCO3)c2ccc(OC(F)(F)F)cc21 [compound 13]
M5 PAM activity (in words) (M5 [2]): highly efficacious M5 PAM of comparable potency to 4
